Reference: publication PMC8359310 (British Journal of Clinical Pharmacology, 2020)

What was measured:
[1] = test system: breast cancer resistant protein (BCRP); assay: In vitro inhibition of transporter BCRP by capmatinib; type: in vitro ADME; conditions: 400 mg twice daily
[2] = Capmatinib plasma concentrations in DDI and post‐DDI phase; type: in vivo, human; conditions: 400 mg twice daily
[3] = test system: MET‐dysregulated advanced solid tumours; assay: Antitumour activity by Investigator's assessment per RECIST 1.1; type: in vivo, human
In short: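 Adults (≥18 years) with refractory MET-dysregulated advanced solid tumours (amplification with gene copy number ≥4 by FISH or qPCR, IHC intensity +3 in ≥50% of tumour cells, or exon 14 deletion mutation). Test compound given orally at 400 mg twice daily, then continued on 21-day cycles. Investigator-read CT every 6 weeks. Patients stopping for other reasons were followed until progression, new therapy or death.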

Safety assessments = type: in vivo, human
[4] = Estimated maximum luminal concentration in the gut; set-up: species or system human; conditions: therapeutic dose 400 mg twice daily; dose/250 mL
p‐glycoprotein (P‐gp) = conditions: in vitro, cited from earlier work
[5] = test system: breast cancer resistant protein (BCRP); conditions: in vitro, cited from earlier work
[6] = target: organic anion transporting polypeptide (OATP) 1B1; conditions: read-out: Ki for OATP1B1; in vitro; ref data on file; cited from earlier work
OATP1B3 = conditions: read-out: Ki for OATP1B3; in vitro; ref data on file; cited from earlier work
[7] = cited from earlier work
[8] = one of the capmatinib studies; ref data on file; cited from earlier work
[9] = regardless of study drug relationship

CNC(=O)c1ccc(-c2cnc3ncc(Cc4ccc5ncccc5c4)n3n2)cc1F [capmatinib]
maximum luminal gut concentration relative to Ki for BCRP [1]: > 300 fold
geometric mean predose concentration ([2]; Cycle 2 Day 1 (post‐DDI phase)): 529 ng/mL
geometric mean predose concentration ([2]; Day 22 (DDI phase)): 407 ng/mL
concentration at 2 h ([2]; human, oral): 3960 ng/mL
Best overall response: Progressive disease (PD) ([3]; all patients n = 32): 17 (53.1) n (%)
Best overall response: Unknown ([3]; all patients n = 32): 7 (21.9) n (%)
complete response (CR) or partial response (PR) ([3]; all patients n = 32): No patient
disease control rate (CR + PR + SD) ([3]; in vivo): 25%
patients with PD as best overall response ([3]; in vivo): 53.1%
patients with stable disease as best overall response ([3]; in vivo): 25%
patients with unknown response ([3]; in vivo): 21.9%
patients with AEs leading to study drug discontinuation (Safety assessments; all events grade 3/4): 9.4%
patients with treatment‐related AEs (Safety assessments; all grades): 78.1%
treatment‐related asthenia, patients (Safety assessments; all grades): 18.8%
treatment‐related dyspepsia, patients (Safety assessments; all grades): 15.6%
treatment‐related nausea, patients (Safety assessments; all grades): 34.4%
treatment‐related peripheral oedema, patients (Safety assessments; all grades): 12.5%
treatment‐related vomiting, patients (Safety assessments; all grades): 34.4%
nausea leading to dose adjustment or dose interruption, patients (Safety assessments; both Grade ≤2): 6.3%
alterations in the electrocardiograph (Safety assessments; in vivo): No clinically relevant alterations
on‐treatment deaths (Safety assessments; in vivo): 18.8%
on‐treatment deaths due to AE (respiratory tract infection) (Safety assessments; in vivo): 3.1%
on‐treatment deaths due to AEs with disease progression as contributing reason (Safety assessments; in vivo): 9.4%
on‐treatment deaths due to disease progression (Safety assessments; in vivo): 6.3%
other treatment‐related SAEs: anaemia, abdominal pain and malaise, each (Safety assessments; in vivo): 1 patient
patients who died during the study (Safety assessments; in vivo): 25.0%
patients with AEs requiring dose adjustment or study drug interruption (Safety assessments; in vivo): 40.6%
patients with treatment‐related Grade 3/4 AEs (Safety assessments; in vivo): 25.0%
patients with treatment‐related SAEs (Safety assessments; in vivo): 12.5%
treatment‐related Grade 3/4 vomiting, patients (Safety assessments; in vivo): 6.3%
treatment‐related SAE vomiting, patients (Safety assessments; in vivo): 9.4%
Abdominal pain upper, Grade 3/4 (Safety assessments; [9]): 0 n (%)
Abdominal pain upper, all grades (Safety assessments; [9]): 4 (12.5) n (%)
Abdominal pain, Grade 3/4 (Safety assessments; [9]): 1 (3.1) n (%)
Abdominal pain, all grades (Safety assessments; [9]): 3 (9.4) n (%)
Anaemia, Grade 3/4 (Safety assessments; [9]): 3 (9.4) n (%)
Anaemia, all grades (Safety assessments; [9]): 7 (21.9) n (%)
Asthenia, Grade 3/4 (Safety assessments; [9]): 2 (6.3) n (%)
Asthenia, all grades (Safety assessments; [9]): 14 (43.8) n (%)
Back pain, Grade 3/4 (Safety assessments; [9]): 1 (3.1) n (%)
Back pain, all grades (Safety assessments; [9]): 6 (18.8) n (%)
Blood albumin decreased, Grade 3/4 (Safety assessments; [9]): 1 (3.1) n (%)
Blood albumin decreased, all grades (Safety assessments; [9]): 2 (6.3) n (%)
Candida infection, Grade 3/4 (Safety assessments; [9]): 0 n (%)
Candida infection, all grades (Safety assessments; [9]): 2 (6.3) n (%)
Constipation, Grade 3/4 (Safety assessments; [9]): 0 n (%)
Constipation, all grades (Safety assessments; [9]): 13 (40.6) n (%)
Cough, Grade 3/4 (Safety assessments; [9]): 0 n (%)
Cough, all grades (Safety assessments; [9]): 5 (15.6) n (%)
Decreased appetite, Grade 3/4 (Safety assessments; [9]): 1 (3.1) n (%)
Decreased appetite, all grades (Safety assessments; [9]): 7 (21.9) n (%)
Depression, Grade 3/4 (Safety assessments; [9]): 0 n (%)
Depression, all grades (Safety assessments; [9]): 2 (6.3) n (%)
Diarrhoea, Grade 3/4 (Safety assessments; [9]): 1 (3.1) n (%)
Diarrhoea, all grades (Safety assessments; [9]): 6 (18.8) n (%)
Dyspepsia, Grade 3/4 (Safety assessments; [9]): 0 n (%)
Dyspepsia, all grades (Safety assessments; [9]): 7 (21.9) n (%)
Dyspnoea, Grade 3/4 (Safety assessments; [9]): 2 (6.3) n (%)
Dyspnoea, all grades (Safety assessments; [9]): 6 (18.8) n (%)
Fatigue, Grade 3/4 (Safety assessments; [9]): 0 n (%)
Fatigue, all grades (Safety assessments; [9]): 4 (12.5) n (%)
Headache, Grade 3/4 (Safety assessments; [9]): 0 n (%)
Headache, all grades (Safety assessments; [9]): 2 (6.3) n (%)
Hypotension, Grade 3/4 (Safety assessments; [9]): 1 (3.1) n (%)
Hypotension, all grades (Safety assessments; [9]): 2 (6.3) n (%)
Increased blood bilirubin, Grade 3/4 (Safety assessments; [9]): 1 (3.1) n (%)
Increased blood bilirubin, all grades (Safety assessments; [9]): 5 (15.6) n (%)
Lymphocyte count decreased, Grade 3/4 (Safety assessments; [9]): 1 (3.1) n (%)
Lymphocyte count decreased, all grades (Safety assessments; [9]): 2 (6.3) n (%)
Nausea, Grade 3/4 (Safety assessments; [9]): 2 (6.3) n (%)
Nausea, all grades (Safety assessments; [9]): 18 (56.3) n (%)
Oedema peripheral, Grade 3/4 (Safety assessments; [9]): 0 n (%)
Oedema peripheral, all grades (Safety assessments; [9]): 9 (28.1) n (%)
Pulmonary embolism, Grade 3/4 (Safety assessments; [9]): 3 (9.4) n (%)
Pulmonary embolism, all grades (Safety assessments; [9]): 3 (9.4) n (%)
Pyrexia, Grade 3/4 (Safety assessments; [9]): 1 (3.1) n (%)
Pyrexia, all grades (Safety assessments; [9]): 8 (25.0) n (%)
Rash, Grade 3/4 (Safety assessments; [9]): 0 n (%)
Rash, all grades (Safety assessments; [9]): 2 (6.3) n (%)
Respiratory tract infection, Grade 3/4 (Safety assessments; [9]): 1 (3.1) n (%)
Respiratory tract infection, all grades (Safety assessments; [9]): 5 (15.6) n (%)
Total adverse events, Grade 3/4 (Safety assessments; [9]): 18 (56.3) n (%)
Total adverse events, all grades (Safety assessments; [9]): 32 (100) n (%)
Urinary tract infection, Grade 3/4 (Safety assessments; [9]): 0 n (%)
Urinary tract infection, all grades (Safety assessments; [9]): 3 (9.4) n (%)
Vertigo, Grade 3/4 (Safety assessments; [9]): 0 n (%)
Vertigo, all grades (Safety assessments; [9]): 2 (6.3) n (%)
Vitamin K decreased, Grade 3/4 (Safety assessments; [9]): 1 (3.1) n (%)
Vitamin K decreased, all grades (Safety assessments; [9]): 3 (9.4) n (%)
Vomiting, Grade 3/4 (Safety assessments; [9]): 2 (6.3) n (%)
Vomiting, all grades (Safety assessments; [9]): 13 (40.6) n (%)
Weight decreased, Grade 3/4 (Safety assessments; [9]): 0 n (%)
Weight decreased, all grades (Safety assessments; [9]): 2 (6.3) n (%)
anaemia, Grade 3/4, patients (Safety assessments; [9]): 9.4%
anaemia, all grades, patients (Safety assessments; [9]): 21.9%
asthenia, Grade 3/4, patients (Safety assessments; [9]): 6.3%
asthenia, all grades, patients (Safety assessments; [9]): 43.8%
constipation, all grades, patients (Safety assessments; [9]): 40.6%
decreased appetite, all grades, patients (Safety assessments; [9]): 21.9%
dyspepsia, all grades, patients (Safety assessments; [9]): 21.9%
dyspnoea, Grade 3/4, patients (Safety assessments; [9]): 6.3%
nausea, Grade 3/4, patients (Safety assessments; [9]): 6.3%
nausea, all grades, patients (Safety assessments; [9]): 56.3%
patients with Grade 3/4 AEs (Safety assessments; [9]): 56.3%
patients with Grade 3/4 SAEs (Safety assessments; [9]): 40.6%
patients with SAEs of any grade (Safety assessments; [9]): 53.1%
peripheral oedema, all grades, patients (Safety assessments; [9]): 28.1%
pulmonary embolism, Grade 3/4, patients (Safety assessments; [9]): 9.4%
pyrexia, all grades, patients (Safety assessments; [9]): 25%
vomiting, Grade 3/4, patients (Safety assessments; [9]): 6.3%
vomiting, all grades, patients (Safety assessments; [9]): 40.6%
enrolled patients who experienced at least 1 AE (Safety assessments; regardless of study drug relationship, 32 enrolled): 32 patients
serum creatinine change (Safety assessments; some subjects, none clinically relevant or reported as AE): low‐grade creatinine increase
estimated maximum luminal concentration in the gut [4]: approximately 3880 μM
IC50 (p‐glycoprotein (P‐gp); read-out: IC50 for inhibition of P‐gp): 12 µM
Ki (p‐glycoprotein (P‐gp); read-out: Ki for P‐gp, ref data on file): 12 µM
IC50 ([5]; read-out: IC50 for inhibition of BCRP): 16.4 µM
Ki ([5]; read-out: Ki for BCRP, ref data on file): 8.2 µM
Ki [6]: 5.1 µM
Ki (OATP1B3): 5.2 µM
steady state expected to be reached by ([7]; consecutive twice daily dosing): ≤ 3 days
time to maximum plasma concentration (Tmax) ([7]; oral administration): 1 to 2 h
cystatin C level following capmatinib treatment [8]: No change
